Data taken from ChEMBL document CHEMBL3632496, “Novel 2-Carbonylbenzo[b]thiophene 1,1-Dioxide Derivatives as Potent Inhibitors of STAT3 Signaling Pathway” (ACS Med Chem Lett, 2015).
pIC50: −log10 of the molar value. The source made the active and inactive calls. The calls are words filed in the database; no cut-off is given here.

Tests used:
DU-145 = experiment: Cytotoxicity against human DU145 cells assessed as growth inhibition after 48 hrs by MTT assay; assay type: functional, cell-based; settings: DU-145, 48 h
MDA-MB-231 = experiment: Cytotoxicity against human MDA-MB-231 cells assessed as growth inhibition after 48 hrs by MTT assay; assay type: functional, cell-based; settings: MDA-MB-231, 48 h
MCF7 = experiment: Cytotoxicity against human MCF7 cells assessed as growth inhibition after 48 hrs by MTT assay; assay type: functional, cell-based; settings: MCF7, 48 h
[1] = Cytotoxicity against human MDA-MB-435S cells assessed as growth inhibition after 48 hrs by MTT assay; assay type: functional, cell-based
A549 = experiment: Cytotoxicity against human A549 cells assessed as growth inhibition after 48 hrs by MTT assay; assay type: functional, cell-based; settings: A549, 48 h
[2] = Cytotoxicity against human PANC1 cells assessed as growth inhibition after 48 hrs by MTT assay; assay type: functional, cell-based; settings: PANC-1, 48 h
[3] = Cytotoxicity against human HL-7702 cells assessed as growth inhibition after 48 hrs by MTT assay; assay type: cell-based; settings: L02, 48 h
SMMC-7721 = experiment: Cytotoxicity against human SMMC7721 cells assessed as growth inhibition after 48 hrs by MTT assay; assay type: functional, cell-based; settings: SMMC-7721, 48 h
[4] = target: Signal transducer and activator of transcription 3 (Homo sapiens) (UniProt P40763); experiment: Inhibition of STAT3 phosphorylation at Y705 in human MDA-MB-231 cells after 12 hrs by Western blot analysis; assay type: cell-based
Summary of the method: (§1)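 Cells were exposed for 12 h. Whole-cell lysates were immunoblotted with a Y705-phospho-STAT3-specific antibody and for total STAT3.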

[5] = target: Signal transducer and activator of transcription 3 (Homo sapiens) (UniProt P40763); experiment: Inhibition of STAT3-mediated luciferase activity in human HeLa cells at 4 uM after 12 hrs by luminescence assay relative to control; assay type: cell-based
Summary of the method: (§2)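 HeLa cells, which have constitutive STAT3, were transfected with a STAT3-dependent dual luciferase reporter. Reporter luminescence was measured after compound exposure. Values are mean ± SD of triplicate experiments and are compared with vehicle-treated control.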

[6] = target: Signal transducer and activator of transcription 3 (Homo sapiens) (UniProt P40763); experiment: Inhibition of STAT3-mediated luciferase activity in human HeLa cells at 2 uM after 12 hrs by luminescence assay relative to control; assay type: cell-based; summary of the method: as §2
[7] = target: Mitogen-activated protein kinase; ERK1/ERK2 (Homo sapiens) (UniProt P27361+P28482); experiment: Inhibition of ERK1/2 phosphorylation in human MDA-MB-231 cells at 1 to 4 uM after 12 hrs by Western blot analysis; assay type: cell-based
[8] = target: Signal transducer and activator of transcription 3 (Homo sapiens) (UniProt P40763); experiment: Inhibition of STAT3 phosphorylation at Y705 in human MCF7 cells after 12 hrs by Western blot analysis; assay type: cell-based; summary of the method: as §1
[9] = target: Signal transducer and activator of transcription 3 (Homo sapiens) (UniProt P40763); experiment: Inhibition of STAT3 phosphorylation at Y705 in human MDA-MB-435S cells after 12 hrs by Western blot analysis; assay type: cell-based; summary of the method: as §1
[10] = target: Signal transducer and activator of transcription 3 (Homo sapiens) (UniProt P40763); experiment: Inhibition of IL-6-induced STAT3 phosphorylation in overnight starved human MDA-MB-231 cells preincubated for 2 hrs followed by IL-6 induction by Western blot analysis; assay type: cell-based
Summary of the method: (§3)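 Cells were serum-starved overnight and pretreated with compound for 2 h. They were then stimulated with IL-6. Lysates were immunoblotted for phospho-STAT3.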

[11] = target: Proto-oncogene tyrosine-protein kinase Src (Homo sapiens) (UniProt P12931); experiment: Inhibition of Src phosphorylation in human MDA-MB-231 cells at 1 to 4 uM after 12 hrs by Western blot analysis; assay type: cell-based
[12] = target: Signal transducer and activator of transcription 3 (Homo sapiens) (UniProt P40763); experiment: Inhibition of STAT3-mediated luciferase activity in human HeLa cells after 12 hrs by luminescence assay; assay type: cell-based; summary of the method: as §2
[13] = target: Serine/threonine-protein kinase mTOR (Homo sapiens) (UniProt P42345); experiment: Inhibition of mTOR phosphorylation in human MDA-MB-231 cells at 1 to 4 uM after 12 hrs by Western blot analysis; assay type: cell-based
[14] = target: Signal transducer and activator of transcription 3 (Homo sapiens) (UniProt P40763); experiment: Inhibition of IL-6-induced STAT3 phosphorylation in overnight starved human MCF7 cells at 2 to 6 uM preincubated for 2 hrs followed by IL-6 induction by Western blot analysis; assay type: cell-based; summary of the method: as §3

Chain of Signal transducer and activator of transcription 3 (Homo sapiens) (P40763 whole entry): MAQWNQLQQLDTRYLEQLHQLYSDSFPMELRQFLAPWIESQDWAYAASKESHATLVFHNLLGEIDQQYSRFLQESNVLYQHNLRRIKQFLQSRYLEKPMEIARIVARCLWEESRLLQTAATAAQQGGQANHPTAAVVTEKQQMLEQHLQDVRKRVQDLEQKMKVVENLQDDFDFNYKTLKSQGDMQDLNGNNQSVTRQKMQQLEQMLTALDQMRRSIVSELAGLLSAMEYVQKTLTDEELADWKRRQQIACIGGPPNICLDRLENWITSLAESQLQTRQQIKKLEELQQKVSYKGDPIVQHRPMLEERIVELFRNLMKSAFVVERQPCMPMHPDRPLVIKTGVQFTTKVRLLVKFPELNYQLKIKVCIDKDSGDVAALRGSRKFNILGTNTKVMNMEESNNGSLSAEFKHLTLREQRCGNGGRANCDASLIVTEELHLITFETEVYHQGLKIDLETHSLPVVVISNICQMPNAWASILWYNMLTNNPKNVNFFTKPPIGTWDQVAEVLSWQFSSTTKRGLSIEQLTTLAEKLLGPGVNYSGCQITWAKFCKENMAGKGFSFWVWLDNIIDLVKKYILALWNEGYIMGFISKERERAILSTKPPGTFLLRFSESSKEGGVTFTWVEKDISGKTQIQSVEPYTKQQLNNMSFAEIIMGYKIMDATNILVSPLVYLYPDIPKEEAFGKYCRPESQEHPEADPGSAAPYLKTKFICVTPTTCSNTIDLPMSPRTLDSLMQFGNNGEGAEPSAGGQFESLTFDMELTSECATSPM
Chain of Mitogen-activated protein kinase; ERK1/ERK2 (Homo sapiens) (P27361 whole entry, looked up): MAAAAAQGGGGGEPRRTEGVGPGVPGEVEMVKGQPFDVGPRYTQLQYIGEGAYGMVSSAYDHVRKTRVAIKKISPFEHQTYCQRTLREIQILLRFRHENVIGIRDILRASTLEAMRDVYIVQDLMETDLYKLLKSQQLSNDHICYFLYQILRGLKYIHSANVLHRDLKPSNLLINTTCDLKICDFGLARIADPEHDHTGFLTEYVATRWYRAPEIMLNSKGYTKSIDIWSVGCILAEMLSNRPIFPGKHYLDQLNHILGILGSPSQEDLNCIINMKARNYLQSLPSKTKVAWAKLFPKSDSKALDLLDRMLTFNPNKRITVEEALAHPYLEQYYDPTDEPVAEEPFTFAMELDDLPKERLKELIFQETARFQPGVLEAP
Chain of Mitogen-activated protein kinase; ERK1/ERK2 (Homo sapiens) (P28482 whole entry, looked up): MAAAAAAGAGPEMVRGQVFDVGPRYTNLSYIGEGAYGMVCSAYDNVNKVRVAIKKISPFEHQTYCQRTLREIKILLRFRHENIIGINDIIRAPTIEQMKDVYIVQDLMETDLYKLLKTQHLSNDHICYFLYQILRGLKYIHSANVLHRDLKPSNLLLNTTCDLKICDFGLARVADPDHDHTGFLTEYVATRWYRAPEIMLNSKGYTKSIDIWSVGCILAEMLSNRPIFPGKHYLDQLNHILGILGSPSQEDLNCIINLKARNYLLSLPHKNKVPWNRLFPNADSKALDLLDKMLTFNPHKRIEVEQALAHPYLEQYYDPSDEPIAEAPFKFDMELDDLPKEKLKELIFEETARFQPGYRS
Chain of Proto-oncogene tyrosine-protein kinase Src (Homo sapiens) (P12931 2-536 limits assumed): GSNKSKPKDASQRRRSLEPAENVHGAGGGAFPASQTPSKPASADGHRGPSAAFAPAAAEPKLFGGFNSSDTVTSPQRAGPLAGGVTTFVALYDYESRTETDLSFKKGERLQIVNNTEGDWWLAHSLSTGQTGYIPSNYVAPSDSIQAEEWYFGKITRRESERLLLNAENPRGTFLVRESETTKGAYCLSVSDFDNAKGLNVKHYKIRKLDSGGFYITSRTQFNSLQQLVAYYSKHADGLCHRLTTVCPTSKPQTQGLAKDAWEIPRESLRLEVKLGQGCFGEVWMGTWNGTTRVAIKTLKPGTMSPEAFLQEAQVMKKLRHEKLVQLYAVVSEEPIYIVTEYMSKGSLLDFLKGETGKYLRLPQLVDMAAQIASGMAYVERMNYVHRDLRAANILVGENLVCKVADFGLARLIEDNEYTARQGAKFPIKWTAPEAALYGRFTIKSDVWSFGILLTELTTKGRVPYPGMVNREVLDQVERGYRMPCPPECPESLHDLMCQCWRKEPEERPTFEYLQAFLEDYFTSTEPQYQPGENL

SMILES	pIC50 (DU-145)	pIC50 (MDA-MB-231)	pIC50 (MCF7)	pIC50 [1]	pIC50 (A549)	pIC50 [2]	also measured
O=C(Nc1ccccc1)C1=Cc2cc(Br)ccc2S1(=O)=O	5.56	5.76					
Cc1ccc(OC(=O)C2=Cc3c(Br)cccc3S2(=O)=O)cc1	< 4.82	< 4.82					
Cc1ccc(NC(=O)C2=Cc3c(Br)cccc3S2(=O)=O)cc1	5.52	5.61					
CCCCNC(=O)C1=Cc2cc(Br)ccc2S1(=O)=O	5.41	5.64					
O=C(C1=Cc2cc(Br)ccc2S1(=O)=O)N1CCOCC1	5.72	5.98	5.98	6.10	5.64	5.40	
CC(C)NC(=O)C1=Cc2cc(Br)ccc2S1(=O)=O	5.66	5.96	5.91	6.03	5.53	5.30	pIC50 [3]: 4.82; pIC50 (SMMC-7721): 5.62
O=C(Nc1ccccc1)C1=Cc2cc([N+](=O)[O-])ccc2S1(=O)=O	5.28	5.52					
O=C(Nc1ccc(Cl)cc1)C1=Cc2c(Br)cccc2S1(=O)=O	5.20	5.42					
O=C(Nc1ccccc1)C1=Cc2cc(NC(=O)c3ccccc3)ccc2S1(=O)=O	5.21	5.49					
CN(C(=O)C1=Cc2cc(Br)ccc2S1(=O)=O)c1ccccc1	5.90	6.06	5.95	6.02	5.68	5.36	
CC1CCCCN1C(=O)C1=Cc2cc(Br)ccc2S1(=O)=O (stereo unspecified)	6.01	6.02	6.00	6.01	5.89	5.67	
O=C(NC1CCCCC1)C1=Cc2cc(Br)ccc2S1(=O)=O	5.24	5.24					
CC(C)(C)NC(=O)C1=Cc2cc(Br)ccc2S1(=O)=O	5.87	5.87	5.90	6.09	5.55	5.48	
O=C(C1=Cc2cc(Br)ccc2S1(=O)=O)N1CCCCC1							inhibition [4]: Dose-dependent effect; inhibition [5]: 48%; inhibition [6]: 14%; inhibition [7]: inactive; inhibition [8]: Dose-dependent effect; inhibition [9]: Dose-dependent effect; inhibition [10]: Dose-dependent effect; inhibition [11]: inactive; inhibition [12]: Dose-dependent effect; inhibition [13]: inactive; inhibition [14]: Active
CC1CCCN(C(=O)C2=Cc3cc(Br)ccc3S2(=O)=O)C1 (stereo unspecified)	5.85	5.97	5.90	5.86	5.71	5.53	
O=[N+]([O-])c1ccc2c(c1)S(=O)(=O)C=C2	5.60	5.81	5.67	5.73	5.60	5.54	inhibition [4]: Active; inhibition [5]: 36%; inhibition [8]: Active; inhibition [9]: Active
O=C(Nc1ccccc1)C1=Cc2ccc(Br)cc2S1(=O)=O	5.58	5.74					
O=C(Nc1ccc2c(c1)C=C(C(=O)N1CCCCC1)S2(=O)=O)c1ccccc1	5.68	5.77					
O=C(C1=Cc2cc(Br)ccc2S1(=O)=O)N1CCCC1	5.81	5.90	5.86	6.03	5.46	5.46	
CCN(CC)C(=O)C1=Cc2cc(Br)ccc2S1(=O)=O	5.84	5.78	6.05	5.81	5.80	5.71	
O=C(Nc1ccccc1)C1=Cc2c(Br)cccc2S1(=O)=O	5.58	5.76	5.76	5.86	5.39	5.18	pIC50 [3]: 4.82; pIC50 (SMMC-7721): 5.62
O=C(Nc1cccc(Cl)c1)C1=Cc2c(Br)cccc2S1(=O)=O	5.47	5.66					
